# High-throughput results: PubChem BioAssay, Broad Institute
# Sampled rows, rich in hits. Any-hit rate of the full collection: about 2.2%.
# dFosB act – enhances mouse delta FosB homodimer DNA binding; P13346; purified delta FosB, TAMRA-CDK5 oligo fluorescence polarization; percent of positive-control signal above neutral wells; activation, % at 25 µM; 0.99% of 340,000 active;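 active means mean activation above about 17%, with every replicate also reaching it, limit read from the data, passing the limit was not always enough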
# F508del corr – correctors of CFTR F508del function in bronchial epithelial cells; CFBE cells, YFP halide quenching; stimulated with forskolin plus potentiator P3; % fluorescence drop versus neutral controls; activity (quench increase), % at 7.58 µM; 0.36% of 350,000 active; AID 720511;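 active means mean added fluorescence quench of at least 8% versus neutral control, with both replicates also reaching 8%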;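 further: cells transiently co-express mutant CFTR-F508del with the halide-sensitive YFP; corrector assay measuring rescue of mutant channel to the surface after 24 h compound exposure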
# FGF22 binding – binders of recombinant human FGF22 by thermal shift; Q9HCT0; SYPRO orange fluorescence; percent of sucrose octasulfate shift, DMSO zero; activity (Tm shift, normalised), % at 9.99 µM; 1.5% of 340,000 active; AID 651658;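 active means mean Tm shift, scaled 0 neutral to 100 positive control, at about 1.3% or above, every replicate too, limit read from the data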
# Target sequence (Q9HCT0 whole entry, looked up): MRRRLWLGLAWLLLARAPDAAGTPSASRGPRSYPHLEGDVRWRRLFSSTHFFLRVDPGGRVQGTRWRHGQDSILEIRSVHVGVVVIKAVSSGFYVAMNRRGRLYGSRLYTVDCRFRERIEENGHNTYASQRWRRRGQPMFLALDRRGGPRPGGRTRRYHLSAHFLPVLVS
# S100A4 inh HTS – S100A4-myosin IIA interaction inhibition; S100A4/TAMRA-MyoIIA peptide fluorescence polarization; inhibition, % at 10.7 µM; AID 652163; P26447; 0.14% of 360,000 active;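 active means mean inhibition of at least 70% across replicates, with every replicate also reaching that level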
# Target sequence (P26447 whole entry, looked up): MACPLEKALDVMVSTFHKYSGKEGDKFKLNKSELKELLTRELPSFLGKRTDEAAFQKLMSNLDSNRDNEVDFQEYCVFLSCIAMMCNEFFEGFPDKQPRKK
#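 Assay system: human S100A4 monomer with TAMRA-labelled myosin IIA peptide / Buffer or medium: Calcium-containing HEPES buffer, pH 7.2 / Reagent: TAMRA-labelled myosin IIA heavy-chain peptide probe, 5 nM / Compound: one dose per compound / Timing: polarization read 5 min after assay mix addition, stable 5–60 min / Benchmarks: neutral control DMSO, positive control TFP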
# Starred values were filed as active, the others as inactive; . = no result shown.
SMILES,dFosB act,F508del corr,FGF22 binding,S100A4 inh HTS
Cc1cccc(Nc2nc(NCc3ccco3)c3ccccc3n2)c1,37.9*,0.4,-0.1,2.7
Cc1ccc2nc(-c3ccc(NC(=S)NC4CC(C)(C)NC(C)(C)C4)cc3)sc2c1,-65.0,-14.6,43.1*,-26.8
CC1CCC(NC(=O)c2cccc(S(=O)(=O)N3CCOCC3)c2)CC1 (configuration not stated),.,6.3,43.0*,6.0
CO[C@H]1CN(C)C(=O)c2ccc(NC(=O)Nc3ccc(Cl)cc3)cc2OC[C@H](C)NC[C@@H]1C,.,1.4,.,.
Cc1ccc(C(=O)c2sc(Nc3ccccc3)c(C#N)c2N)cc1,-8.5,.,.,.
CCOc1ccc2nc(NC(=O)c3ccc(S(=O)(=O)N4CCOCC4)cc3)sc2c1,6.2,.,.,.
Cc1ccc(S(=O)(=O)N[C@@H]2CC[C@@H](CCn3cc(-c4ccccc4F)nn3)O[C@H]2CO)cc1,.,-8.4,0.2,6.8
COc1ccc2c3c(n(C)c2c1)[C@H](CO)N(C(=O)c1ccccn1)CC31CCN(C(=O)c2ccccn2)CC1,.,-0.7,-0.2,-3.0
Cn1cccc1-c1cc(C(=O)N/N=C/C=C/c2ccccc2)[nH]n1,-3.6,-6.4,1.7*,-18.8
COc1ccc(CCNC(=O)CCCn2c(=S)[nH]c3ccsc3c2=O)cc1OC,.,1.8,43.1*,-1.7
CC12CC(O)C3C(CCC4=CC(=O)CCC43C)C1CCC2=CCO (configuration not stated),6.6,1.5,43.0*,-0.7
Cc1c(Cl)c([N+](=O)[O-])nn1Cc1ccc(C(=O)N/N=C\c2cccc(Br)c2)o1,6.5,.,.,.
Cc1noc(C)c1S(=O)(=O)N(C)C[C@H]1Oc2ccc(NS(=O)(=O)c3ccc(F)cc3)cc2CC(=O)N([C@@H](C)CO)C[C@H]1C,.,0.0,-0.3,6.1
Cc1cc(C)nc(N2CCCC(C(=O)NCc3ccc4c(c3)OCO4)C2)n1 (configuration not stated),-2.8,-2.3,43.3*,1.6
C=CCN1C(=O)C2(NC(=O)c3ccccc3N2)c2ccccc21 (configuration not stated),0.7,0.6,43.0*,-4.6
C[C@@H]1CN([C@H](C)CO)C(=O)c2cc(C#CCN(C)C)cnc2O[C@@H]1CN(C)Cc1ccc(C(=O)O)cc1,.,.,0.0,2.8
COc1ccccc1NC(=O)C(C)OC(=O)c1cc2ccccc2[nH]1 (configuration not stated),-8.4,0.1,-0.1,3.0
Cc1ccc(S(=O)(=O)Nc2ccc3c(c2)C(=O)N([C@@H](C)CO)C[C@@H](C)[C@@H](CN(C)S(=O)(=O)c2cn(C)cn2)OCCCC[C@@H](C)O3)cc1,.,1.0,-0.3,133.5*
O=C(CN1CCN(S(=O)(=O)c2ccc(Cl)cc2)CC1)NCc1cccs1,1.4,-1.6,.,0.3
O=C(Nc1ccc(F)cc1)N[C@@H]1CC[C@H](CCn2cc(C3(O)CCCC3)nn2)O[C@H]1CO,.,-1.2,-0.2,-0.3
C[C@@H]1CN([C@H](C)CO)C(=O)c2cc(NC(=O)c3ccccc3)ccc2O[C@@H](C)CCCCO[C@H]1CN(C)C(=O)Nc1ccc2c(c1)OCO2,.,0.7,-0.3,-7.3
CCOC(=O)c1ccccc1-n1c(C)cc(C2N=C(N)Nc3nc4ccccc4n32)c1C (configuration not stated),45.3*,-1.0,0.0,1.6
COc1ccc(CN(C)C[C@H]2Oc3c(NC(=O)c4cc(C)nn4C)cccc3C(=O)N([C@H](C)CO)C[C@@H]2C)cc1,.,-1.9,0.0,7.5
O=C(Nc1ccc2c(c1)OCO2)c1ccc(S(=O)(=O)N2CCCC2)cc1,0.6,-0.4,44.9*,1.6
CCCNC(=O)C[C@H]1CC[C@H]2[C@@H](COC[C@@H](O)CN2Cc2ccc(Cl)c(Cl)c2)O1,.,5.5,-0.3,0.0
COc1ccc(NC(=O)Nc2ccc3c(c2)CC(=O)N([C@@H](C)CO)C[C@@H](C)[C@H](CN(C)Cc2ccccc2)O3)cc1,.,1.0,-0.4,95.6*
Cc1noc(C)c1NC(=O)Nc1cccc2c1O[C@H](CN(C)C)[C@@H](C)CN([C@H](C)CO)C2=O,.,1.3,0.0,-9.8
Cc1ccc(C(=O)N/N=C\C=C\c2ccc(Br)cc2)cn1,3.2,1.9,43.5*,-3.1
O=C(CCN1C(=O)/C(=C/c2cccc(Br)c2)SC1=S)Nc1cccnc1,-6.8,0.9,1.0,-1.6
Nc1[nH]ncc1-c1ccccc1,-3.7,0.0,44.4*,2.5
